{"data": "Published values pooled from the literature", "target": "Serine/threonine-protein kinase 16 (STK16, Homo sapiens, UniProt O75716)", "note": "Compare with care: the assays were run in different laboratories."}
{"Structure (SMILES)": "c1ccc(N2CCN(Cc3nc4ccccc4[nH]3)CC2)nc1", "assay": "binding, competition with immobilised ligand", "conditions": "1 µM", "endpoint": "remaining binding", "result": "87%"}
{"Structure (SMILES)": "Cc1sc(C(=O)NC2COC2)cc1-n1cc(NC(=O)Nc2c(F)cccc2Cl)cn1", "assay": "enzyme activity, inhibitor", "conditions": "10 µM", "endpoint": "remaining activity", "result": "94.4%"}
{"Structure (SMILES)": "COc1cc(Cl)c(C(=O)N[C@@H](CN[C@H]2CC[C@@H](N)CC2)Cc2ccc(C#N)cc2)cc1-c1ccc(CN[C@H](C)c2ccc(C)cc2)o1", "assay": "enzyme activity, inhibitor", "conditions": "1 µM", "endpoint": "remaining activity", "result": "95%"}
{"Structure (SMILES)": "O=C1NC(=O)c2cc(Nc3ccc(F)cc3)c(Nc3ccc(F)cc3)cc21", "assay": "cell-free assay", "conditions": "0.5 µM", "endpoint": "remaining signal", "result": "85.8%"}
{"Structure (SMILES)": "CN(C(=O)c1ccccc1)c1cc(N(C)c2ccc3c(c2)CCc2ccc(C(=O)NCCN4CCOCC4)cc2C3=O)ccc1F", "assay": "cell-free assay, competition with immobilised ligand", "conditions": "1 µM", "endpoint": "remaining binding", "result": "93%"}
{"Structure (SMILES)": "O=C(Nc1cnn(-c2csc(C(=O)NC3COC3)c2)c1)Nc1ccccc1Cl", "assay": "enzyme activity, inhibitor", "conditions": "5 µM", "endpoint": "remaining activity", "result": "98.6%"}
{"Structure (SMILES)": "CNC(=O)c1cc(Oc2ccc(NC(=O)Nc3ccc(Cl)c(C(F)(F)F)c3)cc2)ccn1", "assay": "cell-free assay", "conditions": "0.5 µM", "endpoint": "remaining signal", "result": "105%"}
{"Structure (SMILES)": "COc1cc(-c2cc(-c3ccc(N4CCNCC4)cc3)cnc2C)cc(OC)c1OC", "assay": "enzyme activity, inhibitor", "conditions": "1 µM", "endpoint": "inhibition", "result": "8%"}
{"Structure (SMILES)": "Cn1cc(Cl)c2c(Oc3c(F)cc(Nc4cc(Cl)nc(N)n4)cc3F)ccnc21", "assay": "cell-free assay, competition with immobilised ligand", "conditions": "0.1 µM", "endpoint": "remaining binding", "result": "100%"}
{"Structure (SMILES)": "COc1cc(Nc2cnc(C#N)c(O[C@H](C)CN(C)C)n2)ncc1-c1cnn(C)c1", "assay": "enzyme activity, inhibitor, radiometric", "conditions": "1 µM", "endpoint": "remaining activity", "result": "91%"}
{"Structure (SMILES)": "Cn1cnc(Br)c1C1=CN(c2ncnc3[nH]cnc23)CCS1", "assay": "enzyme activity, inhibitor, radiometric", "conditions": "2 µM", "endpoint": "inhibition", "result": "67.8%"}
{"Structure (SMILES)": "FC(F)(F)Oc1cccc(-c2cnc3ccc(-c4ccncc4)nn23)c1", "assay": "enzyme activity, inhibitor, radiometric", "conditions": "1 µM", "endpoint": "activity vs control", "result": "120%"}
{"Structure (SMILES)": "CN1CC(Oc2cnc(C#N)cc2-c2ccn3nc(NC(=O)C4CC4)cc3c2)C1", "assay": "enzyme activity, inhibitor", "conditions": "1 µM", "endpoint": "inhibition", "result": "10%"}
{"Structure (SMILES)": "COc1cc(/C=C/C(=O)CC(=O)/C=C/c2ccc(O)c(OC)c2)ccc1O", "assay": "enzyme activity, inhibitor", "conditions": "1 µM", "endpoint": "activity vs control", "result": "91%"}
{"Structure (SMILES)": "CN([C@@H]1CCc2c(CC(=O)O)c3cc(S(C)(=O)=O)ccc3n2C1)S(=O)(=O)c1ccc(F)cc1", "assay": "cell-free assay, competition with immobilised ligand", "conditions": "1 µM", "endpoint": "remaining binding", "result": "95%"}
{"Structure (SMILES)": "C[C@@H]1CCN(C(=O)CC#N)C[C@@H]1N(C)c1ncnc2[nH]ccc12", "assay": "cell-free assay, inhibitor", "conditions": "0.5 µM", "endpoint": "remaining signal", "result": "94.7%"}
{"Structure (SMILES)": "O=C(NCc1ncc(C(F)(F)F)cc1Cl)c1ccc2c(c1)C1(CCS(=O)(=O)CC1)[C@@H](C1CC1)N2S(=O)(=O)c1ccc(F)cc1", "assay": "cell-free assay, competition with immobilised ligand", "conditions": "1 µM", "endpoint": "remaining binding", "result": "99%"}
{"Structure (SMILES)": "C#Cc1cccc(Nc2ncnc3cc(OCCOC)c(OCCOC)cc23)c1", "assay": "cell-free assay", "conditions": "0.5 µM", "endpoint": "remaining signal", "result": "98%"}
{"Structure (SMILES)": "Cn1cncc1C1=CN(c2ncnc3[nH]cnc23)CCS1", "assay": "enzyme activity, inhibitor, radiometric", "conditions": "2 µM", "endpoint": "inhibition", "result": "49.5%"}
